# OX1R antag-1: OX1R (HCRTR1) antagonists, primary screen, fluorescence, CHO/OX1R cells, Fluo-8 calcium, orexin A; Fluo-8 calcium fluorescence; inhibition, % at 5 µM; 0.43% of 330,000 active;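 active = inhibition above its plate's threshold, mean inhibition of all tested compounds on the plate plus 3 SD, cut at about 37% in these data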
# CHO parental Ca: ATP-evoked calcium signal inhibitors, parental CHO, primary screen, counter-screen for OX1R antagonist project, cell-based, fluorescence, Fluo-8 calcium dye | parental CHO-K1, ATP-induced calcium, Fluo-8 fluorescence | inhibition, % at 5.6 µM | 0.63% of 330,000 active | AID 463079, 2010;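 active = inhibition above that plate's mean sample inhibition plus 3 SD, cut at about 26% in these data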
#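 Assay system: parental CHO cells; Read-out basis: percent inhibition of ATP-evoked calcium rise, normalized to controls; Benchmarks: ATP and no-ATP DMSO wells; Compound dosing: single nominal dose of 5.6 µM per compound; Signal: Fluo-8 calcium dye fluorescence; Also added: ATP as calcium-mobilizing challenge; Repeats: singlicate.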
# TAAR1 antag: human TAAR1 antagonists, primary screen, Fluo-8 calcium fluorescence, CHO RD-HGA16 cells. Trace amine-associated receptor 1 (Homo sapiens), Q96RJ0. antagonist. inhibition, % at 3 µM. 1.5% of 360,000 active. AID 624466, 2012;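 active = inhibition above a per-plate cutoff, the mean inhibition of test compounds on that plate plus 3 SD, cut at about 49% in these data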
# Target sequence (Q96RJ0 whole entry, looked up): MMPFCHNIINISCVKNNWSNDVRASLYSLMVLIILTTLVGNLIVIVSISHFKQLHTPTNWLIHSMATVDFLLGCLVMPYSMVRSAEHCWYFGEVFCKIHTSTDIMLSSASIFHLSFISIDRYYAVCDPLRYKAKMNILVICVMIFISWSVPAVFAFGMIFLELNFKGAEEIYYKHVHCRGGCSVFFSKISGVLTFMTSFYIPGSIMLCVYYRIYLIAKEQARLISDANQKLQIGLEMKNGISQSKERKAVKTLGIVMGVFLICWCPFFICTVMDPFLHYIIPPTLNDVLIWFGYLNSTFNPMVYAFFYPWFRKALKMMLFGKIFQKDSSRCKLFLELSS
#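 Test system – hTAAR1-expressing CHO RD-HGA16 cells, Gα16-coupled · Reagent – β-PEA at EC80 concentration, post-compound challenge · Compound dosing – 3 µM, single point · Timing – 140 s kinetic read after compound, 140 s after agonist · Detection – Fluo-8 intracellular calcium dye fluorescence, real-time kinetic reads · Control set – DMSO and EC80 PEA controls · Repeats – n of 1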
# GalR3 antag: GalR3 antagonists in HEK293 cells, primary screen, cell-based, fluorescence readout. Galanin receptor type 3 (Homo sapiens), O60755. HEK293 GalR3-CNG cAMP membrane potential fluorescence; galR3 body fused to GalR1 C-terminus. inhibition, % at 3 µM. 0.44% of 360,000 active. AID 651719, 2012;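 active = inhibition above the screen-wide average plus 3 SD, cut at about 13% in these data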;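 also: forskolin and galanin both at EC90 stimulate the cells; cAMP rise reported by CNG channel membrane potential dye signal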
# TAAR1 ag: human TAAR1 agonists, primary screen, Fluo-8 calcium fluorescence, CHO RD-HGA16 cells; Trace amine-associated receptor 1 (Homo sapiens), Q96RJ0; vehicle wells 0%, saturating PEA agonist 100%; activation, % at 3 µM; 0.99% of 360,000 active;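 active = activation above the mean activation of all test compounds in the run plus 3 SD, cut at about 38% in these data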
#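 Test system: RD-HGA16 (CHO) cells co-expressing Gα16 and hTAAR1; dosing: one-point dosing at 3 µM (nominal); timing: 17-24 h seeding, 75 min 37 °C dye, 30 min RT; signal: kinetic Fluo-8 calcium fluorescence; read-out basis: % activation relative to PEA EC100 response; controls: DMSO and PEA EC100; replicates: n 1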
# OX1R antag-2: antagonists of human orexin 1 receptor (OX1R) | Orexin/Hypocretin receptor type 1 (Homo sapiens), O43613 | OX1R-expressing cells, FRET antagonist read-out | inhibition, % at 6.6 µM | 1.8% of 330,000 active | AID 485270, 2010; in the data active = inhibition mostly above about 38%, no sharp cut-off; inactive = mostly below about 40%
# GalR3 antag conf: GalR3 antagonist hit confirmation, cell-based, fluorescence, triplicate; 59% of 1,600 active; HEK293 GalR3 CNG cAMP biosensor, membrane potential fluorescence; galR3 fused to GalR1 carboxy tail; challenged with forskolin and galanin at EC90; shares compounds with GalR3 antag; AID 652245, 2013; inhibition, % at 3 µM;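 active = inhibition above the primary screen's cutoff, the mean inhibition of all screened compounds plus 3 SD, cut at about 13% in these data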
# HEK-CNG parental: nonspecific cAMP agonists in parental HEK-CNG cells, counter-screen for GalR3 antagonist project, cell-based, fluorescence, high throughput. shares compounds with GalR3 antag. HEK293-CNG parental cells, cAMP membrane potential fluorescence; normalised: DMSO wells 0%, forskolin wells 100%. activation, % at 3 µM. 10% of 1,600 active. AID 652268, 2013; in the data active = activation above about 1.3%
# Numbers stand for hits; – = inactive; · = no result shown. In the library only some 4.3% were active in any assay of this set; here they are far more common.
SMILES,OX1R antag-1,CHO parental Ca,TAAR1 antag,GalR3 antag,TAAR1 ag,OX1R antag-2,GalR3 antag conf,HEK-CNG parental
COCCCN1C(=O)c2ccc(C(=O)OCC(=O)N(C)c3ccccc3)cc2C1=O,–,–,–,·,–,–,–,–
CC1CC(=O)NN=C1c1ccc(N(C)C)c([N+](=O)[O-])c1 (configuration not stated),–,–,–,60.0,–,–,69.3,–
COC(=O)C[C@@H]1CC[C@@H](NS(=O)(=O)c2ccccc2OC)[C@@H](CO)O1,·,·,–,–,–,·,·,·
CCNCc1cc(Cl)c(OCc2ccccc2)c(OCC)c1,–,–,–,–,–,–,·,·
Nc1[nH]c(C(=O)c2ccccc2)c(-c2ccc3c(c2)OCO3)c1C(=O)NCCc1c[nH]c2ccccc12,·,·,–,–,–,·,·,·
CCCCn1c(=O)nc2n(-c3ccccc3C)c3ccccc3cc-2c1=O,–,–,–,–,–,–,·,·
CC(=O)Nc1ccc(S(=O)(=O)NCC(=O)OCC(=O)N2CCc3ccccc32)cc1,–,–,–,12.8,–,–,–,–
O=C(NCCN1C(=O)S/C(=C\c2ccc(Cl)cc2)C1=O)c1ccc(F)c(S(=O)(=O)N2CCOCC2)c1,–,–,–,–,–,–,·,·
Cc1cc([N+](=O)[O-])ccc1NC(=O)c1cc2ccccc2o1,–,–,–,–,–,–,·,·
Cc1cc(Br)ccc1OCC(=O)NNC(=O)c1ccc(NC(=O)C2CC2)cc1,–,–,–,50.0,–,–,35.7,–
COc1cc(F)ccc1-c1csc(C(NC(C)=O)c2cccc(F)c2)n1 (configuration not stated),·,·,–,–,–,·,·,·
Cc1oc(-c2ccc(Cl)cc2)nc1CN1CCCC(C(=O)NCc2cccnc2)C1 (configuration not stated),–,–,–,83,–,–,111,–
COc1ccc(Cl)cc1C1=NOC2(CCC2)C(=O)N1Cc1cccc(C#N)c1,·,·,–,–,–,·,·,·
COc1ccc2[nH]c(=O)c(CN(C3CCCCC3)C(c3nnnn3Cc3ccco3)C(C)C)cc2c1 (configuration not stated),–,–,·,·,·,–,·,·
CCN1CCN(C(=O)CCCCCn2c(=O)[nH]c3cc(C(=O)OC)ccc3c2=O)CC1,–,–,–,–,–,–,·,·
COc1cc(CCC(=O)OCC(=O)Nc2sccc2C(N)=O)cc(OC)c1OC,·,·,–,93,–,·,102,–
CCOC(=O)c1ccc(-c2c(-c3cc(OC)c(OC)c(OC)c3)noc2C)cc1F,–,–,–,·,–,–,–,3.8
CC12CCC(C/C1=N\N=C1\NC(=O)/C(=C\c3ccc(Cl)cc3)S1)C2(C)C (configuration not stated),–,–,–,17.3,–,–,–,34.2
